Experiments:
[1] = test system: WiDr; assay: cells; details: Homo sapiens, 72 h
[2] = Cmax in BALB/c mouse at 50 mg/kg, po after 4 hrs; assay type: ADME, organism-based; parameters: dose 50 mg/kg, route oral; details: in vivo
Procedure, shortened: (§1)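 Mouse 4 h oral exposure screen: oral dose of 50 mg/kg given as a solution in 1:1 propylene glycol:water. Plasma drug levels followed over 4 h, giving AUC(0-4h), peak concentration (Cmax) and the concentration at 4 h.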

[3] = test system: K562; assay: Antiproliferative activity against human K562 cells after 72 hrs; assay type: functional, cell-based; details: K562, 72 h
[4] = AUC (0-4 hrs) in BALB/c mouse at 50 mg/kg, po after 4 hrs; assay type: ADME, organism-based; parameters: time < 4 hr, dose 50 mg/kg, route oral; details: plasma
Procedure, shortened: as §1

[5] = Plasma concentration in BALB/c mouse at 50 mg/kg, po after 4 hrs; assay type: ADME, organism-based; parameters: dose 50 mg/kg, route oral
Procedure, shortened: as §1

[6] = test system: PC-3; assay: cells; details: Homo sapiens, PC-3, 72 h
[7] = test system: MDA-MB-231; assay: cells; details: Homo sapiens, MDA-MB-231, 72 h
[8] = Cmax in Sprague-Dawley rat at 10 mg/kg, po; assay type: ADME, organism-based; parameters: dose 10 mg/kg, route oral; details: in vivo
Procedure, shortened: (§2)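 Sprague–Dawley rats each given 10 mg/kg of compound, either intravenously or orally, in separate arms. Pharmacokinetic parameters were reported for each route as means with a variability term in parentheses. These were Cmax, Tmax, AUCtot, t1/2, MRT, and, for the iv dose, Cl and Vss. Oral bioavailability (Fpo) was reported for the oral arm.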

[9] = Cmax in Sprague-Dawley rat at 10 mg/kg, iv; assay type: ADME, organism-based; parameters: dose 10 mg/kg, route intravenous; details: in vivo
Procedure, shortened: as §2

[10] = test system: Serum; assay: (§3) Protein binding in human serum at 10 uM; assay type: ADME, cell-free; details: 10 µM
Procedure, shortened: (§4)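 Binding to human serum proteins measured at a compound concentration of 10 μM.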

[11] = test system: Rattus norvegicus; assay: Oral bioavailability in Sprague-Dawley rat at 10 mg/kg, po; assay type: ADME, organism-based; details: in vivo
Procedure, shortened: as §2

[12] = species on record: Mus musculus; assay: Toxicity in nude mouse; assay type: organism-based; details: in vivo
Procedure, shortened: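 K562 cells implanted subcutaneously in nude mice and staged to about 300 mg tumors. Oral dosing once daily at 5 or 50 mg/kg on a 5 day on/2 day off schedule for two cycles. Toxicity scored as animal deaths or lack of weight gain.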

[13] = AUC (total) in Sprague-Dawley rat at 10 mg/kg, po; assay type: ADME, organism-based; parameters: dose 10 mg/kg, route oral; details: plasma
Procedure, shortened: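 Sprague–Dawley rats; single 10 mg/kg oral dose given as a solution. Total plasma AUC (μM·h) taken from the pharmacokinetic profile alongside Cmax, Tmax, t1/2 and MRT.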

[14] = Volume of distribution in Sprague-Dawley rat at 10 mg/kg, iv; assay type: ADME, organism-based; parameters: dose 10 mg/kg, route intravenous; details: in vivo, read-out: Vss
Procedure, shortened: (§5)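 Sprague-Dawley rats dosed at 10 mg/kg, either iv or orally, with drug as a solution in citric acid buffer pH 4.6. Parameters derived from plasma levels: Cmax, Tmax, AUCtot, t1/2, MRT, clearance, Vss, and oral bioavailability.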

[15] = AUC (total) in Sprague-Dawley rat at 10 mg/kg, iv; assay type: ADME, organism-based; parameters: dose 10 mg/kg, route intravenous; details: plasma
Procedure, shortened: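 Sprague–Dawley rats; single 10 mg/kg intravenous dose as a solution in citric acid buffer at pH 4.6. Total plasma AUC (μM·h) taken from the pharmacokinetic profile alongside Cmax, t1/2, MRT, clearance and Vss.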

[16] = Mean residence time in Sprague-Dawley rat at 10 mg/kg, iv; assay type: ADME, organism-based; parameters: dose 10 mg/kg, route intravenous; details: in vivo
Procedure, shortened: as §5

[17] = Mean residence time in Sprague-Dawley rat at 10 mg/kg, po; assay type: ADME, organism-based; parameters: dose 10 mg/kg, route oral; details: in vivo
Procedure, shortened: as §5

[18] = Tmax in Sprague-Dawley rat at 10 mg/kg, po; assay type: ADME, organism-based; parameters: dose 10 mg/kg, route oral; details: in vivo
Procedure, shortened: as §5

[19] = test system: Rattus norvegicus; assay: Clearance in Sprague-Dawley rat at 10 mg/kg, iv; assay type: ADME, organism-based; parameters: dose 10 mg/kg, route intravenous; details: in vivo
Procedure, shortened: as §5

[20] = as §3; assay type: ADME, cell-free; details: read-out: PPB (converted)
Procedure, shortened: as §4

SMILES	IC50 [1] [nM]	Cmax [2] [nM]	IC50 [3] [nM]	AUC(0-t) at 4 h [4] [µM·h]	concentration at 4 h [5] [nM]	IC50 [6] [nM]	IC50 [7] [nM]	fraction unbound at 10 µM [20]	Cmax [8] [nM]	Cmax [9] [nM]	PPB [10] [%]	F [11] [%]	Activity [12]	AUC [13] [µM·h]	Vd [14] [L/kg]	AUC [15] [µM·h]	MRT [16] [h]	MRT [17] [h]	Tmax [18] [h]	clearance [19] [mL/min/kg]
Cc1nc(Nc2ncc(C(=O)Nc3c(C)cccc3Cl)s2)cc(N2CCC(CO)CC2)n1	41	2500	< 1	3.5	180	11	9	–	–	–	–	–	–	–	–	–	–	–	–	–
Cc1nc(Nc2ncc(C(=O)Nc3c(C)cccc3Cl)s2)cc(N2CCN(CCO)CC2)n1.O [DASATINIB]	52	2700	< 1	4.8	700	9.4	12	–	500	13200	91	27	Non-toxic	3.8	6.3	13.9	4.1	6.7	2.2	26.4
Cc1cccc(Cl)c1NC(=O)c1cnc(Nc2cccc(NCCO)n2)s1	7.9	7000	< 3	7.2	300	13	3.1	0.08	–	–	–	–	–	–	–	–	–	–	–	–
Cc1nc(Nc2ncc(C(=O)Nc3c(C)cccc3Cl)s2)cc(N2CCOCC2)n1	27	67	< 3	0.16	37	3.6	16	–	–	–	–	–	–	–	–	–	–	–	–	–
Cc1cc(Nc2ncc(C(=O)Nc3c(C)cccc3Cl)s2)nc(C)n1	–	–	1.6	–	–	67	–	–	–	–	–	–	–	–	–	–	–	–	–	–
Cc1cccc(Cl)c1NC(=O)c1cnc(Nc2cccc(NCCCn3ccnc3)n2)s1	4.1	88	< 3	0.16	33	2.8	< 3	0.01	–	–	–	–	–	–	–	–	–	–	–	–
Cc1nc(NCCO)cc(Nc2ncc(C(=O)Nc3c(C)cccc3Cl)s2)n1	210	800	< 4	1.5	170	27	140	–	–	–	–	–	–	–	–	–	–	–	–	–

Further lines, with some results ahead:

IC50 [1] [nM]	Cmax [2] [nM]	IC50 [3] [nM]	AUC(0-t) at 4 h [4] [µM·h]	concentration at 4 h [5] [nM]	IC50 [6] [nM]	IC50 [7] [nM]	fraction unbound at 10 µM [20]	SMILES	Cmax [8] [nM]	Cmax [9] [nM]	PPB [10] [%]	F [11] [%]	Activity [12]	AUC [13] [µM·h]	Vd [14] [L/kg]	AUC [15] [µM·h]	MRT [16] [h]	MRT [17] [h]	Tmax [18] [h]	clearance [19] [mL/min/kg]
32	8600	< 2	13	1100	10	34	–	Cc1cccc(Cl)c1NC(=O)c1cnc(Nc2cccc(NCCCN3CCOCC3)n2)s1	–	–	–	–	–	–	–	–	–	–	–	–
27	3100	< 2	11	3100	14	23	0.08	Cc1nc(NCCCN2CCOCC2)cc(Nc2ncc(C(=O)Nc3c(C)cccc3Cl)s2)n1	–	–	–	–	–	–	–	–	–	–	–	–
180	2200	< 1	3.1	280	25	47	–	Cc1nc(NCCN2CCOCC2)cc(Nc2ncc(C(=O)Nc3c(C)cccc3Cl)s2)n1	–	–	–	–	–	–	–	–	–	–	–	–
270	960	< 3	1.7	220	24	45	–	Cc1cccc(Cl)c1NC(=O)c1cnc(Nc2cc(N3CCOCC3)ncn2)s1	–	–	–	–	–	–	–	–	–	–	–	–
270	9600	< 2	17	1900	82	170	–	Cc1cccc(Cl)c1NC(=O)c1cnc(Nc2cc(NCCN3CCOCC3)ncn2)s1	–	–	–	–	–	–	–	–	–	–	–	–
